Data: ChEMBL document CHEMBL5712071, “BET bromodomain protein inhibition is a therapeutic option for medulloblastoma” (Oncotarget, 2013)
Active and inactive are the calls of the source. No cut-off for these calls is given here.

Columns and labels:
[1] = biological target: Bromodomain-containing protein 4 (Homo sapiens) (UniProt O60885); settings: HD-MB03, dose 500.0 nM, time 72.0 hrs
[2] = test system: ONS-76; experiment: Anti-proliferative activity against human ONS-76 cells assessed as reduction in cell viability incubated for 96 hrs by MTT assay; type: functional, cell-based; settings: ONS-76, 96 h
In short: (§1)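 Cells seeded in triplicate at 2 × 10^3 per well and allowed to adhere for 24h. JQ1 was given as serial dilutions in full medium, 1nM-6µM, from a 10 mM DMSO stock. Viability was read by MTT at each time point and IC50 derived from dose-response curves. Culture media were RPMI 1640/10% FCS for HD-MB3 (plus 1% NEAA), ONS-76, Daoy and UW-228, and EMEM/10% FCS for D-283 and D-341.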

[3] = biological target: Bromodomain-containing protein 4 (Homo sapiens) (UniProt O60885); settings: D283 Med, dose 500.0 nM, time 24.0 hrs
[4] = test system: HD-MB03; experiment: Inhibition of BRD4 female athymic (nu/nu) mouse xenografted with human HD-MB03 cells as reduction in MYC protein expression in tumor at 50 mg/kg, ip administered at 0, 12, 24 and 36 hrs over 2-day course by Western blot analysis; type: functional, organism-based
In short: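 Same flank HD-MB3 xenografts in female nu/nu mice. Given 4 i.p. doses of JQ1 50 mg/kg (or DMSO) at 0, 12, 24 and 36h; tumours excised 4h after the last dose and snap-frozen. MYC measured by RT-PCR (mean ± S.D.) or western blot with β-actin loading control, 3 tumours per group.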

[5] = test system: D283 Med; experiment: Induction of apoptosis in human D283 cells assessed as increase in population of cells in G1 phase at 500 nM incubated for 72 hrs by ELISA; type: functional, cell-based
[6] = biological target: Bromodomain-containing protein 4 (Homo sapiens) (UniProt O60885); settings: HD-MB03, dose 500.0 nM, time 6-24 hrs
[7] = biological target: Bromodomain-containing protein 4 (Homo sapiens) (UniProt O60885); settings: UW228, dose 500.0 nM, time 24.0 hrs
[8] = test system: ONS-76; experiment: Anti-proliferative activity against human ONS-76 cells assessed as reduction in cell viability incubated for 72 hrs by MTT assay; type: functional, cell-based; settings: ONS-76, 72 h
In short: as §1

[9] = biological target: Bromodomain-containing protein 4 (Homo sapiens) (UniProt O60885); settings: D341 cell line, dose 500.0 nM, time 72.0 hrs
[10] = test system: HD-MB03; experiment: Induction of apoptosis in human HD-MB03 cells assessed as increase in population of cells in sub-G1 phase at 500 nM incubated for 72 hrs by flow cytometry; type: functional, cell-based
In short: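 PI flow cytometry: cells seeded in triplicate, adhered 24h, then exposed to 500 nM JQ1 or DMSO control (methods give 48h culture, legend gives 72h). Harvested by trypsin, washed 3 times in PBS, stained with propidium iodide 15 min, DNA content read by flow cytometry. Sub-G1 fraction taken as apoptotic. Experiments repeated at least 3 times.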

[11] = test system: D341 cell line; experiment: Anti-proliferative activity against human D341 cells assessed as reduction in cell viability incubated for 72 hrs by MTT assay; type: functional, cell-based; settings: D341, 72 h
In short: as §1

[12] = test system: D341 cell line; experiment: Induction of apoptosis in human D341 cells assessed as increase in population of cells in G1 phase at 500 nM incubated for 72 hrs by ELISA; type: functional, cell-based
[13] = test system: ONS-76; experiment: Induction of apoptosis in human ONS-76 cells assessed as increase in population of cells in G1 phase at 500 nM incubated for 72 hrs by flow cytometry; type: functional, cell-based
[14] = test system: Daoy; experiment: Induction of apoptosis in human Daoy cells assessed as increase in population of cells in G1 phase at 500 nM incubated for 72 hrs by flow cytometry; type: functional, cell-based
In short: (§2)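 Cells were cultured with 500 nM JQ1 or DMSO control, trypsinised and washed 3 times in PBS. DNA was stained with propidium iodide for 15 min and DNA content analysed by flow cytometry to give G1 and sub-G1 fractions.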

[15] = test system: ONS-76; experiment: Antiproliferative activity against human ONS-76 cells at 500 nM incubated for 72 hrs by BrdU ELISA method; type: functional, cell-based
In short: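 Cells seeded in triplicate at 2 × 10^3 per well with 24h adherence, then treated with 500 nM JQ1 or DMSO control for 72h. Proliferation was measured by BrdU incorporation ELISA. Experiments were run independently at least 3 times.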

[16] = test system: D341 cell line; experiment: Anti-proliferative activity against human D341 cells assessed as reduction in cell viability incubated for 96 hrs by MTT assay; type: functional, cell-based; settings: D341, 96 h
In short: as §1

[17] = biological target: Bromodomain-containing protein 4 (Homo sapiens) (UniProt O60885); settings: ONS-76, dose 500.0 nM, time 24.0 hrs
[18] = test system: ONS-76; experiment: Induction of apoptosis in human ONS-76 cells assessed as increase in population of cells in sub-G1 phase at 500 nM incubated for 72 hrs by ELISA; type: functional, cell-based
In short: (§3)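 Cell death ELISA on ONS-76 or UW-228 cells seeded 2 × 10^3 per well in triplicate and allowed 24h to adhere. Treated with 500 nM JQ1 or DMSO for 72h, then apoptotic cell death measured by Cell Death Detection ELISA per kit protocol. Experiments repeated at least 3 times.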

[19] = test system: D341 cell line; experiment: Anti-proliferative activity against human D341 cells assessed as reduction in cell viability incubated for 120 hrs by MTT assay; type: functional, cell-based; settings: D341, 120 h
In short: as §1

[20] = test system: D341 cell line; experiment: Induction of apoptosis in human D341 cells assessed as increase in population of cells in sub-G1 phase at 500 nM incubated for 72 hrs by flow cytometry; type: functional, cell-based
In short: as §2

[21] = test system: HD-MB03; experiment: Anti-proliferative activity against human HD-MB03 cells assessed as reduction in cell viability incubated for 72 hrs by MTT assay; type: functional, cell-based; settings: HD-MB03, 72 h
In short: as §1

[22] = test system: UW228; experiment: Induction of apoptosis in human UW228 cells assessed as increase in population of cells in sub-G1 phase at 500 nM incubated for 72 hrs by ELISA; type: functional, cell-based
In short: as §3

[23] = biological target: Bromodomain-containing protein 4 (Homo sapiens) (UniProt O60885); settings: HD-MB03, dose 500.0 nM, time 24.0 hrs
[24] = biological target: Bromodomain-containing protein 4 (Homo sapiens) (UniProt O60885); settings: D341 cell line, dose 500.0 nM, time 24.0 hrs
[25] = test system: HD-MB03; experiment: Induction of apoptosis in female athymic (nu/nu) mouse xenografted with human HD-MB03 cells as increase in expression of cleaved caspase 3 in tumor at 50 mg/kg, ip administered at 0, 12, 24 and 36 hrs over 2-day course by immunohistochemistry; type: functional, organism-based
In short: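 Nu/nu mice bearing subcutaneous HD-MB3 tumours received JQ1 50 mg/kg ip or DMSO at 0, 12, 24 and 36 h and were killed 4 h after the last dose, 3 tumours per group. Formalin-fixed 5µm sections underwent pH 6.0 antigen retrieval for 20 min at 100°C, then cleaved caspase 3 immunostaining (1:200) with quantification of positive cells.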

Q: Which inhibition [1] does the source give for `Cc1sc2c(c1C)C(c1ccc(Cl)cc1)=N[C@@H](CC(=O)OC(C)(C)C)c1nnc(C)n1-2` here?
A: Its inhibition is 10%.

Q: What about the IC50 [2] of the same compound?
A: Its IC50 is 175 nM.

Q: And the inhibition [3]?
A: Its inhibition is “Active”.

Q: What about the inhibition [4] of the same compound?
A: Its inhibition is “Active”.

Q: What about the Activity [5] of the same compound?
A: The Activity was “Active”.

Q: What about the inhibition [6] of the same compound?
A: Its inhibition is “Active”.

Q: And the inhibition [7]?
A: The inhibition was “Active”.

Q: And the IC50 [8]?
A: The IC50 was 87 nM.

Q: And the inhibition [9]?
A: The inhibition was “Active”.

Q: And the Activity [10]?
A: The Activity was “Active”.

Q: What about the IC50 [11] of the same compound?
A: Its IC50 is 244 nM.

Q: And the Activity [12]?
A: Its Activity is “Active”.

Q: And the Activity [13]?
A: The Activity was “Active”.

Q: What about the Activity [14] of the same compound?
A: Its Activity is “Active”.

Q: And the Activity [15]?
A: The Activity was “Active”.

Q: What about the IC50 [16] of the same compound?
A: The IC50 was 157 nM.

Q: What about the inhibition [17] of the same compound?
A: Its inhibition is “Active”.

Q: What about the Activity [18] of the same compound?
A: Its Activity is “Active”.

Q: What about the IC50 [19] of the same compound?
A: The IC50 was 269 nM.

Q: And the Activity [20]?
A: Its Activity is “Active”.

Q: And the IC50 [21]?
A: Its IC50 is 78 nM.

Q: What about the Activity [22] of the same compound?
A: The Activity was “Active”.

Q: What about the inhibition [23] of the same compound?
A: Its inhibition is greater than 80%.

Q: And the inhibition [24]?
A: The inhibition was “Active”.

Q: What about the Activity [25] of the same compound?
A: Its Activity is “Active”.
